Assay results as given in ChEMBL document CHEMBL1821725, “Synthesis and biological evaluation of 2',4'- and 3',4'-bridged nucleoside analogues” (Bioorg Med Chem, 2011).
Values after ≈ are worked out from the molar mass of the structure shown. Active and inactive are the calls of the source. The calls are words filed in the database; no cut-off is given here.

Legend:
Raji [1] = test: Cytotoxicity against human Raji cells after 72 hrs by MTT assay; assay type: functional, cell-based
In short: (§1)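 Raji and CCRF-CEM cells incubated with compounds for 72 h. Viability read by MTT reduction to formazan, optical density at 570 nm. Data analysed by one-way ANOVA. IC50 taken as concentration giving 50% growth inhibition. Highest concentration tested 10 μM.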

[2] = system: Human immunodeficiency virus 1; test: Antiviral activity against HIV1 HxB2 infected in human TZM-bl cells assessed as inhibition of virus neutralization at 100 uM after 48 hrs by luciferase assay; assay type: functional, organism-based
In short: (§2)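 Single-round HIV-1 pseudoviruses made in 293T cells and titrated on TZM-bl cells. Virus giving ~1 × 10^6 RLU incubated 1 h at 37 °C with serially diluted samples. TZM-bl cells then plated at 1 × 10^5 per well for 48 h. Read-out: luciferase in cell lysate. IC50 = 50% neutralization. Highest concentration tested 100 μM.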

[3] = system: Human immunodeficiency virus 1; test: Antiviral activity against HIV1 SF162 infected in human TZM-bl cells assessed as inhibition of virus neutralization at 100 uM after 48 hrs by luciferase assay; assay type: functional, organism-based; in short: as §2
Staphylococcus aureus [4] = test: Antibacterial activity against Staphylococcus aureus 8325 at 64 uM after 24 hrs by micro-broth dilution method; assay type: functional; conditions: NCTC 8325
In short: (§3)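 CLSI broth microdilution. Compounds serially diluted in cation-adjusted Mueller Hinton broth. Inoculum from fresh overnight MHA plate scrape, adjusted to 1 × 10^7 CFU/ml, 5 μL added per well. Incubated at 37 °C for 24 h. MIC = lowest concentration with no visible growth; median of at least three independent replicates. Highest concentration tested 64 μM.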

Escherichia coli [5] = test: Antibacterial activity against Escherichia coli MG1655 at 64 uM after 24 hrs by micro-broth dilution method; assay type: functional; conditions: K-12 substr. MG1655; in short: as §3
CCRF-CEM [6] = test: Cytotoxicity against human CCRF-CEM cells after 72 hrs by MTT assay; assay type: functional, cell-based; in short: as §1
[7] = Cytotoxicity against human MT4 cells; assay type: cell-based
[8] = system: Human immunodeficiency virus 1; test: Antiviral activity against HIV1 HxB2 infected in human TZM-bl cells assessed as inhibition of virus neutralization after 48 hrs by luciferase assay; assay type: functional, organism-based; conditions: Human immunodeficiency virus 1, HxB2, TZM-bl; in short: as §2
[9] = system: Human immunodeficiency virus 1; test: Antiviral activity against HIV1 SF162 infected in human TZM-bl cells assessed as inhibition of virus neutralization after 48 hrs by luciferase assay; assay type: functional, organism-based; in short: as §2
[10] = Cytotoxicity against human TZM-bl cells at 33 uM after 48 hrs; assay type: cell-based
[11] = system: Human immunodeficiency virus 1; test: Antiviral activity against HIV1 LAI; assay type: functional, organism-based; conditions: Human immunodeficiency virus 1, LAI
[12] = system: Human immunodeficiency virus; test: Antiviral activity against HIV; assay type: functional; conditions: Human immunodeficiency virus 1; read-out: ED50 (the source's name)
Staphylococcus aureus [13] = test: Antibacterial activity against Staphylococcus aureus 8325 after 24 hrs by micro-broth dilution method; assay type: functional; conditions: NCTC 8325, 24 h; in short: as §3
CCRF-CEM [14] = test: Cytotoxicity against human CCRF-CEM cells at 10 uM after 72 hrs by MTT assay; assay type: functional, cell-based; in short: as §1
Escherichia coli [15] = test: Antibacterial activity against Escherichia coli MG1655 after 24 hrs by micro-broth dilution method; assay type: functional; conditions: K-12 substr. MG1655, 24 h; in short: as §3
Raji [16] = test: Cytotoxicity against human Raji cells at 10 uM after 72 hrs by MTT assay; assay type: functional, cell-based; in short: as §1
[17] = Human immunodeficiency virus 1, SF162, TZM-bl, 48 h, read-out: IC50

Row | SMILES | inhibition (Staphylococcus aureus [4]) | inhibition (Escherichia coli [5]) | IC50 [8] | growth inhibition (GI) (CCRF-CEM [14]) | IC50 [9, 17] | growth inhibition (GI) (Raji [16]) | further results
1 | O=C(c1ccccc1)N(C(=O)c1ccccc1)c1nc(N(C(=O)c2ccccc2)C(=O)c2ccccc2)c2ncn([C@@H]3O[C@@]4(CO)CO[C@@H]3[C@@H]4OCc3ccccc3)c2n1 | inactive | inactive | – | – | – | – | IC50 (Raji [1]): 0.25 µM; inhibition [2]: inactive; inhibition [3]: inactive; IC50 (CCRF-CEM [6]): 0.36 µM
2 | Cc1cn([C@H]2C[C@@H]3COC[C@]3(CO)O2)c(=O)[nH]c1=O | – | – | – | – | – | – | CC50 [7]: 0.54 mg/L (≈ 2.01 µM)
3 | C=CCc1nc(/C=C/C)c2ncn([C@@H]3O[C@@]4(CO)CO[C@@H]3[C@@H]4OCc3ccccc3)c2n1 | inactive | inactive | 2.4 µM | – | – | – | IC50 (Raji [1]): 5.8 µM; IC50 ([9]; tzm-bl): Not Active; Activity [10]: Toxic; IC50 (CCRF-CEM [6]): 7.6 µM
4 | Cc1cn([C@@H]2O[C@@]3(CO)COC[C@H]3[C@H]2O)c(=O)[nH]c1=O | – | – | – | – | – | – | CC50 [7]: 0.54 mg/L (≈ 1.9 µM)
5 | Cc1cn([C@@H]2C=CC3(CO)C[C@@H]23)c(=O)[nH]c1=O (single isomer, unassigned) | – | – | – | – | – | – | EC50 [11]: 28.8 µM
6 | Cc1cn([C@@H]2O[C@@]3(CO)CO[C@H]3[C@H]2O)c(=O)[nH]c1=O | – | – | – | – | – | – | EC50 [12]: 0.14 µM
7 | CN(Cc1ccccc1)c1nc(Cl)nc2c1ncn2[C@@H]1O[C@@]2(CO)CO[C@@H]1[C@@H]2O | – | – | 24.9 µM | inactive | 27.9 µM | inactive | MIC (Staphylococcus aureus [13]): 8 µM (≈ 3.34 µg/mL); MIC (Escherichia coli [15]): 16 µM (≈ 6.69 µg/mL)
8 | CCCCNc1nc(N)c2ncn([C@@H]3O[C@@]4(CO)CO[C@@H]3[C@@H]4OCc3ccccc3)c2n1 | inactive | inactive | 28 µM | inactive | 68 µM | inactive | –
9 | Nc1nc(Cl)nc2c1ncn2[C@H]1C[C@H](O)[C@@H](CO)O1 [CLADRIBINE] | – | – | – | – | – | – | IC50 (Raji [1]): 0.009 µM; IC50 (CCRF-CEM [6]): 0.0005 µM
10 | Cc1cn([C@H]2C[C@H](N=[N+]=[N-])[C@@H](CO)O2)c(=O)[nH]c1=O [ZIDOVUDINE] | – | – | 0.037 µM | – | 0.078 µM | – | EC50 [12]: 0.001 µM
11 | OC[C@@]12CO[C@@H]([C@H](n3cnc4c(NCc5ccccc5)nc(Cl)nc43)O1)[C@@H]2OCc1ccccc1 | inactive | inactive | 2.4 µM | inactive | 7 µM | inactive | –
12 | CCNc1nc(N)c2ncn([C@@H]3O[C@@]4(CO)CO[C@@H]3[C@@H]4OCc3ccccc3)c2n1 | inactive | inactive | – | inactive | 60 µM | inactive | inhibition [2]: inactive
